Laboratory results: ChEMBL document CHEMBL4364341, “Radiosensitization of Head and Neck Squamous Cell Carcinoma (HNSCC) by a Podophyllotoxin” (ACS Med Chem Lett, 2019)
The source made the active and inactive calls. The rule behind the calls is not given here.

Tests used:
FaDu [1] = assay: Synergistic antiproliferative activity against human FADU cells assessed as combination index at 5 uM preincubated for 1 hr followed by irradiation with 5 Gy IR and measured after 6 days by MTT assay; type: functional
Procedure, shortened: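 Combination index was calculated by the Chou–Talalay median-effect method from the 6-day MTT viability data of the single-plate compound/X-ray (2.5, 5, 10 Gy) design. CI < 1 denotes synergy, CI = 1 additivity and CI > 1 antagonism.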

SCC-25 [2] = assay: Synergistic antiproliferative activity against human SCC25 cells assessed as fractional inhibition at 5 uM preincubated for 1 hr followed by irradiation with 5 Gy IR and measured after 6 days by MTT assay (reference value: 0.133); type: functional
Procedure, shortened: (§1)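 SCC-25 cells seeded 1000/well in 96-well plates in DMEM/10% FBS and left 24 h. Drug or vehicle added, then after 1 h X-irradiated to 2.5, 5 or 10 Gy on one plate using a shifted lead shield. Plates incubated 6 days, then MTT (0.5 mg/mL, 45 min), DMSO solubilisation, absorbance at 570 nm. Fractional inhibition = 1 − fraction of surviving cells.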

SCC-25 [3] = assay: Synergistic antiproliferative activity against human SCC25 cells assessed as combination index at 0.005 uM preincubated for 1 hr followed by irradiation with 2.5 Gy IR and measured after 6 days by MTT assay; type: functional
Procedure, shortened: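 SCC-25 cells grown in DMEM with 10% FBS at 37 °C, 5% CO2, seeded 1000 cells/well in 96-well plates and left 24 h. Drug in DMSO, diluted in complete medium, added 1 h before X-irradiation. A movable 5 mm lead shield gave 0, 2.5, 5 or 10 Gy on one plate. After 6 days, MTT readout at 570 nm. Combination index by Chou–Talalay from viability data.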

SCC-25 [4] = assay: Synergistic antiproliferative activity against human SCC25 cells assessed as fractional inhibition at 0.005 uM preincubated for 1 hr followed by irradiation with 10 Gy IR and measured after 6 days by MTT assay (reference value: 0.347); type: functional; procedure, shortened: as §1
SCC-25 [5] = assay: Antiproliferative activity against human SCC25 cells assessed as reduction in cell viability at 1 uM after 6 days by MTT assay relative to control; type: functional, cell-based
Procedure, shortened: (§2)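 FaDu or SCC-25 cells were grown in DMEM with 10% FBS at 37 °C and 5% CO2. They were seeded at 1000 cells/well in 96-well plates for 24 h, then dosed with compound (fresh DMSO stock diluted in medium) or vehicle. After 1 h, X-rays were given with a sliding 5 mm lead shield, so one plate held 0, 2.5, 5 and 10 Gy columns. After 6 days, MTT (0.5 mg/mL, 45 min) was added, then DMSO, and A570 was read. Values were normalised to the unirradiated vehicle control. Fractional inhibition = 1 − surviving fraction.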

SCC-25 [6] = assay: Synergistic induction of apoptosis in human SCC25 cells at 0.5 uM followed irradiation with 5Gy IR by annexin V FITC and propidium iodide staining based flow cytometry; type: functional, cell-based; details: TDE = time-dependent effect
Procedure, shortened: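 FaDu or SCC-25 cells, untreated, given 5 Gy IR, drug, or both. Apoptotic cells measured by annexin V flow cytometry 48 h after treatment. Percentage compared with control by t test.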

SCC-25 [7] = assay: Synergistic antiproliferative activity against human SCC25 cells assessed as fractional inhibition at 5 uM preincubated for 1 hr followed by irradiation with 2.5 Gy IR and measured after 6 days by MTT assay (reference value: 0.011); type: functional; procedure, shortened: as §1
SCC-25 [8] = assay: Induction of cell cycle arrest in human SCC25 cells at 0.5 uM by propidium iodide staining based flow cytometry; type: functional
Procedure, shortened: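 Cell-cycle distribution was measured by propidium iodide staining and flow cytometry. Readings were taken 6 and 24 h after compound alone, 5 Gy IR alone, or the combination, against control.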

SCC-25 [9] = assay: Selectivity ratio of IC50 for antiproliferative activity against human SCC25 cells assessed as reduction in colony formation unit to IC50 for antiproliferative activity against human SCC25 cells assessed as reduction in colony formation unit followed by irradiation with 5 Gy IR; type: functional
[10] = target: T1, Nuclear factor erythroid 2-related factor 2 (Homo sapiens) (UniProt Q16236); assay: Inhibition of Nrf2 in human FADU cells at 0.5 uM incubated for 48 hrs by immunofluorescence analysis; type: cell-based
T1 sequence (whole entry): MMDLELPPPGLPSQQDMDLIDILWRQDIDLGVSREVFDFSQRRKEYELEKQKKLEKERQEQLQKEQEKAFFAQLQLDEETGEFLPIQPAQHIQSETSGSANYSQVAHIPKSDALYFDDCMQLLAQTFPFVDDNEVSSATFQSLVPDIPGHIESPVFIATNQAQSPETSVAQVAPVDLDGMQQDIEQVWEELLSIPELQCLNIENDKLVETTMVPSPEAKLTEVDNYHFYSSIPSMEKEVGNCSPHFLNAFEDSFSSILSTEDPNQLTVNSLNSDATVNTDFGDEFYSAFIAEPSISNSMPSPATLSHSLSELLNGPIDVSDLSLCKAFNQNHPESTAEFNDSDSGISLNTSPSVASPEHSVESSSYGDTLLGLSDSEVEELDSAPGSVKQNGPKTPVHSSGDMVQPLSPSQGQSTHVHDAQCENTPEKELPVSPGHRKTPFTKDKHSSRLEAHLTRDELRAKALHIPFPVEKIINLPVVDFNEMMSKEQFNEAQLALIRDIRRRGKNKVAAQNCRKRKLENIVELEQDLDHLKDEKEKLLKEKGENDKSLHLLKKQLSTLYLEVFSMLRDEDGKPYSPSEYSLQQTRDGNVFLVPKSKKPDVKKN
Procedure, shortened: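 FaDu cells received compound, 5 Gy IR, or both, and Nrf2 was imaged by immunofluorescence 48 h later.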

FaDu [11] = assay: Synergistic antiproliferative activity against human FADU cells assessed as fractional inhibition at 5 uM preincubated for 1 hr followed by irradiation with 10 Gy IR and measured after 6 days by MTT assay (reference value: 0.388); type: functional; procedure, shortened: as §2
FaDu [12] = assay: Synergistic induction of apoptosis in human FADU cells assessed as decrease in Bcl2 at 0.5 uM followed by irradiation with 5 Gy IR incubated for 48 hrs by immunoblot analysis; type: functional, cell-based
Procedure, shortened: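 FaDu cells received drug, 5 Gy IR, or both; vehicle-only controls. Lysates collected after 48 h and immunoblotted with primary antibodies to NRF2, cyclin B1, CDK1, Bax and Bcl-2. Membranes stripped and reprobed for beta-actin as loading control.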

FaDu [13] = assay: Inhibition of cell migration in human FADU cells at 0.5 uM incubated for 12 and 24 hrs by microscopic analysis; type: functional, cell-based
Procedure, shortened: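 Scratch assay: 10^5 cells/well were grown to confluence in 12-well plates, with mitomycin C to block proliferation. Cells were treated with compound for 24 h, with or without 5 Gy IR, then scratched with a pipette tip, washed with PBS and given fresh medium. Imaging was at 0, 6, 12 and 24 h. % migration = gap decrease relative to the 0 h gap.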

[14] = target: T1, Nuclear factor erythroid 2-related factor 2 (Homo sapiens); assay: Synergistic inhibition of Nrf2 in human FADU cells at 0.5 uM followed by irradiation with 5 Gy IR incubated for 48 hrs by immunofluorescence analysis; type: cell-based
FaDu [15] = assay: Synergistic antiproliferative activity against human FADU cells assessed as reduction in colony formation unit followed by irradiation with 5 Gy IR and measured after 10 to 14 days by crystal violet staining based assay; type: functional, cell-based

COc1ccc2c(c1)N(CCO)C1=C(C(=O)OC1)C2c1ccccc1 (stereo unspecified)
CI (FaDu [1]): 0.324 | fractional inhibitory concentration index (FICI) (SCC-25 [2]): 0.728 | CI (SCC-25 [3]): 1.216 | fractional inhibitory concentration index (FICI) (SCC-25 [4]): 0.388 | inhibition (SCC-25 [5]): inactive | Activity (SCC-25 [6]): Tde | fractional inhibitory concentration index (FICI) (SCC-25 [7]): 0.531 | Activity (SCC-25 [8]): inactive | Ratio IC50 (SCC-25 [9]): 2 | inhibition [10]: Active | fractional inhibitory concentration index (FICI) (FaDu [11]): 0.681 | Activity (FaDu [12]): Active | inhibition (FaDu [13]): inactive | inhibition [14]: Active | inhibition (FaDu [15]): Dose-dependent effect | IC50 (FaDu [15]; light or radiation study): 496 nM
